Source: ChEMBL document CHEMBL2177069, “Novel peptidomimetic compounds containing redox active chalcogens and quinones as potential anticancer agents” (Eur J Med Chem, 2012)
pIC50: −log10 of the molar value.

Columns and labels:
SR = test: Cytotoxicity against human SR cells; format: functional
DU-145 = test: Cytotoxicity against human DU145 cells; format: functional
Saccharomyces cerevisiae [1] = test: Growth inhibition of UFD2-deficient Saccharomyces cerevisiae YDL190C mutant at 20 ug/disc after 24 to 48 hrs by agar diffusion assay; format: functional; details: read-out: DIZ
Method in brief: (§1)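 S. cerevisiae deletion mutants or wild type grown on YPD, seeded into liquid agar medium at an optical density of 0.1. 6 mm paper discs soaked with methanolic compound solution were placed on the plates and incubated at 30 °C. Growth was checked after 1 and 2 days, and the inhibition zone diameter was recorded in mm.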

Saccharomyces cerevisiae [2] = test: Growth inhibition of RCK1-deficient Saccharomyces cerevisiae YGL158W mutant at 20 ug/disc after 24 to 48 hrs by agar diffusion assay; format: functional; details: read-out: DIZ; method in brief: as §1
Saccharomyces cerevisiae [3] = test: Growth inhibition of POS5-deficient Saccharomyces cerevisiae YPL188W mutant at 20 ug/disc after 24 to 48 hrs by agar diffusion assay; format: functional; details: read-out: DIZ; method in brief: as §1
Saccharomyces cerevisiae [4] = test: Growth inhibition of WSC4-deficient Saccharomyces cerevisiae YHL028W mutant at 20 ug/disc 24 to 48 hrs by agar diffusion assay; format: functional; details: read-out: DIZ; method in brief: as §1
Saccharomyces cerevisiae [5] = test: Growth inhibition of wild type Saccharomyces cerevisiae BY4741 at 20 ug/disc after 24 to 48 hrs by agar diffusion assay; format: functional; details: read-out: DIZ; method in brief: as §1
[6] = Cytotoxicity against human PHF cells after 24 hrs by MTT assay; format: cell-based
Method in brief: (§2)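 MTT assay. Cells were seeded at 50,000 cells/mL in medium with 10% fetal calf serum and grown for two days at 37 °C, 10% CO2. Serial dilutions of compound were then added for 24 h. MTT was added (final 0.5 mg/mL) for 2 h, and the formazan was pelleted, washed, dissolved in isopropanol with 0.4% HCl and read at 590 nm. IC50 is the concentration giving 50% of untreated-control absorbance, taken from dose-response curves; mean of two parallel experiments.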

HUVEC = test: Cytotoxicity against human HUVEC cells after 24 hrs by MTT assay; format: cell-based; method in brief: as §2
A-431 = test: Cytotoxicity against human A431 cells after 24 hrs by MTT assay; format: functional, cell-based; details: A-431, 24 h; method in brief: as §2
MDA-MB-468 = test: Cytotoxicity against human MDA-MB-468 cells; format: functional
T47D = test: Cytotoxicity against human T47D cells; format: functional
BT-549 = test: Cytotoxicity against human BT549 cells; format: functional
UO-31 = test: Cytotoxicity against human UO31 cells; format: functional
TK-10 = test: Cytotoxicity against human TK10 cells; format: functional
CAKI-1 = test: Cytotoxicity against human Caki1 cells; format: functional
ACHN = test: Cytotoxicity against human ACHN cells; format: functional
A498 = test: Cytotoxicity against human A498 cells; format: functional
[7] = Cytotoxicity against human 786-O cells; format: functional
OVCAR-8 = test: Cytotoxicity against human OVCAR8 cells; format: functional
UACC-62 = test: Cytotoxicity against human UACC62 cells; format: functional
SK-MEL-5 = test: Cytotoxicity against human SK-MEL-5 cells; format: functional
SK-MEL-2 = test: Cytotoxicity against human SK-MEL-2 cells; format: functional
MDA-MB-435 = test: Cytotoxicity against human MDA-MB-435 cells; format: functional
Malme-3M = test: Cytotoxicity against human MALME-3M cells; format: functional
M14 = test: Cytotoxicity against human M14 cells; format: functional
SNB-75 = test: Cytotoxicity against human SNB75 cells; format: functional
SF-539 = test: Cytotoxicity against human SF539 cells; format: functional
SNB-19 = test: Cytotoxicity against human SNB19 cells; format: functional
SF-295 = test: Cytotoxicity against human SF295 cells; format: functional
SW-620 = test: Cytotoxicity against human SW620 cells; format: functional
HT-29 = test: Cytotoxicity against human HT-29 cells; format: functional
KM12 = test: Cytotoxicity against human KM12 cells; format: functional
HCT-116 = test: Cytotoxicity against human HCT116 cells; format: functional
HCC 2998 = test: Cytotoxicity against human HCC2998 cells; format: functional
NCI-H522 = test: Cytotoxicity against human NCI-H522 cells; format: functional
NCI-H322M = test: Cytotoxicity against human NCI-H322M cells; format: functional
NCI-H226 = test: Cytotoxicity against human NCI-H226 cells; format: functional
RPMI-8226 = test: Cytotoxicity against human RPMI8226 cells; format: functional

CC1=C([Se]CC(OC(=O)[C@@H](CSSC(C)(C)C)NC(=O)C(C)(C)C)C(=O)NCCCCCC(=O)OCc2ccccc2)C(=O)c2ccccc2C1=O (stereo partly specified)
GI50 (SR): 3.8 µM | LC50 (SR): > 100 µM | TGI (SR; read-out: pTGI (converted)): 18.6 µM | GI50 (DU-145): 2.14 µM | LC50 (DU-145): 9.55 µM | TGI (DU-145; read-out: pTGI (converted)): 4.47 µM | zone of inhibition at 20 µg/disc (Saccharomyces cerevisiae [1]): 0 mm | zone of inhibition at 20 µg/disc (Saccharomyces cerevisiae [2]): 0 mm | zone of inhibition at 20 µg/disc (Saccharomyces cerevisiae [3]): 0 mm | zone of inhibition at 20 µg/disc (Saccharomyces cerevisiae [4]): 14 mm | zone of inhibition at 20 µg/disc (Saccharomyces cerevisiae [5]): 0 mm | pIC50 [6]: 5.40 | pIC50 (HUVEC): 5.00 | pIC50 (A-431): 5.40 | GI50 (MDA-MB-468): 2.19 µM | LC50 (MDA-MB-468): 8.51 µM | TGI (MDA-MB-468; read-out: pTGI (converted)): 4.37 µM | GI50 (T47D): 2.19 µM | LC50 (T47D): > 100 µM | TGI (T47D; read-out: pTGI (converted)): 6.46 µM | GI50 (BT-549): 1.78 µM | LC50 (BT-549): 5.62 µM | TGI (BT-549; read-out: pTGI (converted)): 3.16 µM | GI50 (UO-31): 1.48 µM | LC50 (UO-31): 6.76 µM | TGI (UO-31; read-out: pTGI (converted)): 3.16 µM | GI50 (TK-10): 2.4 µM | LC50 (TK-10): 8.13 µM | TGI (TK-10; read-out: pTGI (converted)): 4.47 µM | GI50 (CAKI-1): 2.19 µM | LC50 (CAKI-1): 9.33 µM | TGI (CAKI-1; read-out: pTGI (converted)): 4.57 µM | GI50 (ACHN): 2.14 µM | LC50 (ACHN): 14.5 µM | TGI (ACHN; read-out: pTGI (converted)): 4.9 µM | GI50 (A498): 1.62 µM | LC50 (50% lethal concentration) (A498): 56.2 µM | TGI (A498; read-out: pTGI (converted)): 4.79 µM | GI50 ([7]; 786-0): 2.09 µM | LC50 ([7]; 786-0): 6.31 µM | TGI ([7]; 786-0, read-out: pTGI (converted)): 3.63 µM | GI50 (OVCAR-8): 2 µM | LC50 (OVCAR-8): 7.08 µM | TGI (OVCAR-8; read-out: pTGI (converted)): 3.8 µM | GI50 (UACC-62): 1.95 µM | LC50 (UACC-62): 8.13 µM | TGI (UACC-62; read-out: pTGI (converted)): 3.98 µM | GI50 (SK-MEL-5): 1.91 µM | LC50 (SK-MEL-5): 5.89 µM | TGI (SK-MEL-5; read-out: pTGI (converted)): 3.31 µM | GI50 (SK-MEL-2): 2.24 µM | LC50 (SK-MEL-2): 39.8 µM | TGI (SK-MEL-2; read-out: pTGI (converted)): 5.01 µM | GI50 (MDA-MB-435): 2.29 µM | LC50 (MDA-MB-435): 25.1 µM | TGI (MDA-MB-435; read-out: pTGI (converted)): 5.5 µM | GI50 (Malme-3M): 2.51 µM | LC50 (Malme-3M): 13.5 µM | TGI (Malme-3M; read-out: pTGI (converted)): 5.13 µM | GI50 (M14): 2.04 µM | LC50 (M14): 7.94 µM | TGI (M14; read-out: pTGI (converted)): 4.07 µM | GI50 (SNB-75): 1.38 µM | LC50 (SNB-75): 5.13 µM | TGI (SNB-75; read-out: pTGI (converted)): 2.69 µM | GI50 (SF-539): 1.91 µM | LC50 (SF-539): 5.89 µM | TGI (SF-539; read-out: pTGI (converted)): 3.39 µM | GI50 (SNB-19): 1.1 µM | LC50 (SNB-19): 6.03 µM | TGI (SNB-19; read-out: pTGI (converted)): 2.57 µM | GI50 (SF-295): 0.316 µM | LC50 (SF-295): > 100 µM | TGI (SF-295; read-out: pTGI (converted)): 1.95 µM | GI50 (SW-620): 2.29 µM | LC50 (SW-620): 15.8 µM | TGI (SW-620; read-out: pTGI (converted)): 5.25 µM | GI50 (HT-29): 2.69 µM | LC50 (HT-29): > 100 µM | TGI (HT-29; read-out: pTGI (converted)): 7.41 µM | GI50 (KM12): 1.78 µM | LC50 (KM12): 6.76 µM | TGI (KM12; read-out: pTGI (converted)): 3.47 µM | GI50 (HCT-116): 1.55 µM | LC50 (HCT-116): 8.91 µM | TGI (HCT-116; read-out: pTGI (converted)): 3.72 µM | GI50 (HCC 2998): 2.19 µM | LC50 (HCC 2998): 7.24 µM | TGI (HCC 2998; read-out: pTGI (converted)): 3.98 µM | GI50 (NCI-H522): 1.7 µM | LC50 (NCI-H522): 6.17 µM | TGI (NCI-H522; read-out: pTGI (converted)): 3.24 µM | GI50 (NCI-H322M): 0.398 µM | LC50 (NCI-H322M): > 100 µM | TGI (NCI-H322M; read-out: pTGI (converted)): 2.29 µM | GI50 (NCI-H226): 2.34 µM | CC50 (NCI-H226; read-out: pLC50 (the source's name) (converted)): 9.12 µM | TGI (NCI-H226; read-out: pTGI (converted)): 4.68 µM | GI50 (RPMI-8226): 2.34 µM | LC50 (RPMI-8226): > 100 µM | TGI (RPMI-8226; read-out: pTGI (converted)): 6.76 µM
